Results from ChEMBL document CHEMBL1140724, “Identification of human intestinal carboxylesterase as the primary enzyme for activation of a doxazolidine carbamate prodrug” (J Med Chem, 2008).

Tests used:
[1] = test system: MCF7; test: Growth inhibition of doxorubicin-sensitive human MCF7 cells after 24 hrs in presence of human carboxylesterase 1; assay type: functional, cell-based; conditions: MCF7, 24 h
How it was run: (§1)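 MCF-7 or MCF-7/Adr cells in RPMI 1640 with 10% fetal calf serum were seeded and left overnight to adhere. Medium was then replaced with complete medium holding prodrug in DMSO (1% final), alone or with additive: recombinant hiCE 250 ng/mL, hCE1 2.5 µg/mL, pig liver esterase 30 µg/mL, or N-Hep G2 lysate 83.5 µg protein/mL. Exposure was 24 h, then fresh medium.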

[2] = test system: MCF7; test: Growth inhibition of doxorubicin-sensitive human MCF7 cells after 24 hrs in presence of human carboxylesterase 1 relative to pentyl PABC-Doxorubicin; assay type: functional
[3] = Growth inhibition of […] human MCF7/Adr cells after 24 hrs in presence of human carboxylesterase 1 relative to pentyl PABC-Doxorubicin; assay type: functional, NCI/ADR-RES
[4] = test system: MCF7; test: (§2) Growth inhibition of doxorubicin-sensitive human MCF7 cells after 24 hrs; assay type: functional, cell-based; conditions: MCF7, 24 h; how it was run: as §1
[5] = Growth inhibition of doxorubicin-resistant human MCF7/Adr cells after 24 hrs; assay type: functional, cell-based; conditions: NCI/ADR-RES; how it was run: as §1
[6] = Growth inhibition of human MCF7/Adr cells after 24 hrs in presence of human carboxylesterase 1; conditions: NCI/ADR-RES
[7] = test system: MCF7; test: Growth inhibition of doxorubicin-sensitive human MCF7 cells after 24 hrs in presence of pig liver esterase; assay type: functional, cell-based; conditions: MCF7, 24 h; how it was run: as §1
[8] = test system: MCF7; test: Growth inhibition of doxorubicin-sensitive human MCF7 cells after 24 hrs in presence of human intestinal carboxylesterase; assay type: functional, cell-based; conditions: MCF7, 24 h; how it was run: as §1
[9] = test system: MCF7; test: Growth inhibition of doxorubicin-sensitive human MCF7 cells after 24 hrs in presence of N-Hep G2 lysate; assay type: functional, cell-based; conditions: MCF7, 24 h; how it was run: as §1
[10] = Growth inhibition of […] human MCF7/Adr cells after 24 hrs in presence of human intestinal carboxylesterase; assay type: functional, cell-based; conditions: NCI/ADR-RES; how it was run: as §1
[11] = Growth inhibition of […] human MCF7/Adr cells after 24 hrs in presence of N-Hep G2 lysate; assay type: functional, cell-based; conditions: NCI/ADR-RES; how it was run: as §1
[12] = test system: MCF7; test: Growth inhibition of doxorubicin-sensitive human MCF7 cells after 24 hrs in presence of human intestinal carboxylesterase relative to pentyl PABC-Doxorubicin; assay type: functional
[13] = test system: MCF7; test: Growth inhibition of doxorubicin-sensitive human MCF7 cells after 24 hrs in presence of N-Hep G2 lysate relative to pentyl PABC-Doxorubicin; assay type: functional
[14] = Growth inhibition of […] human MCF7/Adr cells after 24 hrs in presence of human intestinal carboxylesterase relative to pentyl PABC-Doxorubicin; assay type: functional, NCI/ADR-RES
[15] = Growth inhibition of […] human MCF7/Adr cells after 24 hrs in presence of N-Hep G2 lysate relative to pentyl PABC-Doxorubicin; assay type: functional, NCI/ADR-RES
[16] = Growth inhibition of human U373IRES cells after 1 hr; assay type: functional, U-373MG ATCC
How it was run: (§3)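 U373MG glioblastoma cells (vector U373IRES, hCE1-overexpressing UhCE1, or hiCE-overexpressing UhiCE) were cultured in DMEM with 10% fetal calf serum and no antibiotics. They were exposed to graded prodrug for 1 h. Growth inhibition was measured as IC50, with points as mean ± standard deviation of six measurements.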

[17] = test system: MCF7; test: Growth inhibition of human MCF7 cells; assay type: functional, cell-based
[18] = Growth inhibition of human MCF7/Adr cells; assay type: functional, cell-based; conditions: NCI/ADR-RES
[19] = test system: SK-HEP1; test: Growth inhibition of human SK-HEP-1 cells; assay type: functional, cell-based
[20] = test system: HepG2; test: Growth inhibition of human HepG2 cells; assay type: functional, cell-based
[21] = Growth inhibition of human N-HepG2 cells; assay type: functional, cell-based
[22] = Growth inhibition of rat H9c2(2-1) cells; assay type: functional
[23] = organism: Sus scrofa; test: Hydrolysing activity of pig liver esterase assessed as doxorubicin production
[24] = organism: Homo sapiens; test: Hydrolysing activity of human recombinant intestinal carboxylesterase
How it was run: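 Recombinant baculovirus-expressed hiCE (26 µg/mL) was incubated with 50 µM prodrug in 5% DMSO with FBS/RPMI/PBS pH 7.4. Timed aliquots were quenched in equal-volume ethanol, held at -20 °C overnight and centrifuged. 1 unit = 1 µM Dox per hour; specific activity is per mg protein.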

[25] = test system: MCF7; test: as §2; assay type: functional; how it was run: as §1
[26] = test system: MCF7; test: Growth inhibition of doxorubicin-sensitive human MCF7 cells after 24 hrs in presence of pig liver esterase relative to pentyl PABC-Doxorubicin; assay type: functional
[27] = Growth inhibition of doxorubicin-resistant human MCF7/Adr cells after 24 hrs in presence of human intestinal carboxylesterase; assay type: functional, NCI/ADR-RES; how it was run: as §1
[28] = Growth inhibition of human U373MG cells containing U373IRES plasmid after 1 hr; assay type: functional, cell-based, U-373MG ATCC; conditions: U373 MG; how it was run: as §3
[29] = Growth inhibition of human U373MG cells containing UhCE1 expressing plasmid after 1 hr; assay type: functional, cell-based, U-373MG ATCC; conditions: U373 MG; how it was run: as §3
[30] = Growth inhibition of human U373MG cells containing UhiCE expressing plasmid after 1 hr relative to pentyl PABC-Doxorubicin; assay type: functional, U-373MG ATCC
How it was run: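 UhiCE cells were preincubated 2 h with 10 µM benzil, a membrane-permeable CE inhibitor, before 1 h prodrug exposure. IC50 was compared with prodrug alone, using means of six measurements.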

[31] = Growth inhibition of human U373MG cells containing UhiCE expressing plasmid after 1 hr; assay type: functional, cell-based, U-373MG ATCC; conditions: U373 MG; how it was run: as §3

Question: What does the source list for `O=S(=O)(Nc1ccc(NS(=O)(=O)c2ccc(Cl)cc2)cc1)c1ccc(Cl)cc1`?
Answer: IC50 [1]: 1000 nM; Fold change [2]: >1; Fold change [3]: >1; IC50 [4]: > 1000 nM; IC50 [5]: > 1000 nM; IC50 [6]: 794 nM

Question: With `CCCCCOC(=O)Nc1ccc(COC(=O)N2CO[C@@H]3[C@H](C)O[C@H](O[C@H]4C[C@](O)(C(=O)CO)Cc5c(O)c6c(c(O)c54)C(=O)c4c(OC)cccc4C6=O)C[C@@H]32)cc1` as the compound, how does the IC50 [7] read?
Answer: The IC50 was 3.98 nM.

Question: What about the IC50 [8] of the same compound?
Answer: Its IC50 is 15.8 nM.

Question: What about the IC50 [9] of the same compound?
Answer: Its IC50 is 251 nM.

Question: What about the IC50 [10] of the same compound?
Answer: Its IC50 is 12.6 nM.

Question: And the IC50 [11]?
Answer: Its IC50 is 158 nM.

Question: What about the Fold change [12] of the same compound?
Answer: The Fold change was greater than 63.

Question: And the Fold change [13]?
Answer: The Fold change was greater than 4.

Question: And the Fold change [14]?
Answer: The Fold change was greater than 79.

Question: And the Fold change [15]?
Answer: The Fold change was greater than 6.

Question: What about the Fold change [16] of the same compound?
Answer: Its Fold change is 1.

Question: What about the IC50 [17] of the same compound?
Answer: Its IC50 is 2510 nM.

Question: And the IC50 [18]?
Answer: The IC50 was 316 nM.

Question: What about the IC50 [19] of the same compound?
Answer: Its IC50 is 1000 nM.

Question: And the IC50 [20]?
Answer: Its IC50 is 50.1 nM.

Question: And the IC50 [21]?
Answer: Its IC50 is 20 nM.

Question: And the IC50 [22]?
Answer: Its IC50 is 631 nM.

Question: What about the Activity [23] of the same compound?
Answer: The Activity was 47 µM/h.

Question: And the Activity [24]?
Answer: The Activity was 0.065 µM/h.

Question: What about the IC50 [4] of the same compound?
Answer: The IC50 was greater than 1000 nM.

Question: And the IC50 [5]?
Answer: The IC50 was greater than 1000 nM.

Question: And the Fold change [25]?
Answer: Its Fold change is 1.

Question: And the Fold change [26]?
Answer: Its Fold change is greater than 100.

Question: What about the Fold change [27] of the same compound?
Answer: Its Fold change is greater than 79.

Question: And the IC50 [28]?
Answer: Its IC50 is greater than 1000 nM.

Question: And the IC50 [29]?
Answer: The IC50 was greater than 1000 nM.

Question: And the Fold change [30]?
Answer: Its Fold change is greater than 20.

Question: What does the source list for `COc1cccc2c1C(=O)c1c(O)c3c(c(O)c1C2=O)C[C@@](O)(C(=O)CO)C[C@@H]3OC1C[C@H](N)[C@H](O)[C@H](C)O1` (single isomer, unassigned) [DOXORUBICIN]?
Answer: IC50 [28]: 158 nM; IC50 [29]: 158 nM; IC50 [31]: 200 nM
